Compound activity (PubChem BioAssay)
In the library only some 2.4% were active in any assay of this set; here they are far more common.
MC4R antagonist – MC4R antagonists of cAMP signaling, primary screen, cell-based, TR-FRET, antagonist arm of biased-ligand search | MC4R-expressing cells, MTII-stimulated cAMP, LANCE TR-FRET | inhibition, % at 6.5 µM | hit rate 0.48% among 360,000 | AID 540295, 2011 | Melanocortin receptor 4 (Homo sapiens), P32245;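 active = inhibition above its plate's cutoff, the mean of tested wells on that plate plus 3 SD, cut at about 29% in these data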;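 also: 0% = Melanotan II alone and 100% = Melanotan II plus saturating MCL0020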
Target sequence (P32245 whole entry, looked up): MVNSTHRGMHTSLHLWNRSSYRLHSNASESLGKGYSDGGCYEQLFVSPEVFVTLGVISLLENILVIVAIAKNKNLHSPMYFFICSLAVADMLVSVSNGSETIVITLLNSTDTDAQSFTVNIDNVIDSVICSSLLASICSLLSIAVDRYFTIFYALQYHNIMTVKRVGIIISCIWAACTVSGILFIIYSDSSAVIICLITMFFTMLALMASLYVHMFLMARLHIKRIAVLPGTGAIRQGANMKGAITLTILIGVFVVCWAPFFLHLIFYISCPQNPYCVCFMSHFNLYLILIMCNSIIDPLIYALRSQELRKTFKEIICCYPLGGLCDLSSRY
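System: U2OS-MC4R stable cell line; Technique: Eu-cAMP/anti-cAMP TR-FRET, emission 671 nm; Repeats: single well per compound; Also added: Melanotan II; Dosing: one concentration, 6.5 µM nominal; Schedule: 30-min compound, 1-h challenge, 1-h detection, room temperature.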
HTR5A inv ag – HTR5A inverse agonists in luminescence cell assay, primary screen, counter-screen for OPRM1-OPRD1 heterodimer inverse agonist project, full-deck HTS | AID 504634, 2011 | 5-hydroxytryptamine receptor 5A (Homo sapiens), P47898 | inhibition, % at 9.3 µM | hit rate 0.083% among 340,000 | HTR5A cell line, inverse agonism; in the data active = inhibition mostly above about 23%, no sharp cut-off; inactive = mostly below about 18%;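 also: 0% = cells with DMSO and 100% = no-cell wells with DMSO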
Target sequence (P47898 whole entry, looked up): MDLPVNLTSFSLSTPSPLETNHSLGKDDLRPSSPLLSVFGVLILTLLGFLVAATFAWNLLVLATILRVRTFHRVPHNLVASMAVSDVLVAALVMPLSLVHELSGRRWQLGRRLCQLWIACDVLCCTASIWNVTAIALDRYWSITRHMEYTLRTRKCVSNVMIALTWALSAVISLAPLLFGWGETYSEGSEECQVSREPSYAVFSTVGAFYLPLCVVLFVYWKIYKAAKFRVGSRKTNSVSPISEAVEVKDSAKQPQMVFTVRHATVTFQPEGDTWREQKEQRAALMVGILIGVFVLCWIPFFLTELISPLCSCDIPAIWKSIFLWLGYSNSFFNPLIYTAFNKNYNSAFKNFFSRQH
MC4R barr agon – MC4R agonists recruiting beta-arrestin, primary screen, cell-based, luminescence, agonist arm of biased-ligand search; Melanocortin receptor 4 (Homo sapiens), P32245; U2OS MC4R beta-arrestin complementation; percent of melanotan II response, DMSO zero; activation, % at 8.9 µM; hit rate 0.98% among 360,000;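 active = activation above a per-plate cutoff, the mean activation of sample wells on that plate plus 3 SD, cut at about 8% in these data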
MOR-DOR inv ag – inverse agonists of MOR-DOR heterodimerization, primary screen, cell-based, luminescence; Mu-type opioid receptor (Homo sapiens) + Delta-type opioid receptor (Homo sapiens), …; cell-based MOR-DOR heterodimer luminescence, inverse agonism; inhibition, % at 9.3 µM; AID 504357, 2011; hit rate 0.21% among 340,000; in the data active = inhibition above about 22%, passing the limit was not always enough;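 also: 0% = cells with DMSO and 100% = wells without cells with DMSO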
HTR5A ag ctr – HTR5A agonists in luminescence cell assay, primary screen, counter-screen for OPRM1-OPRD1 heterodimer agonist project, full-deck HTS. 5-hydroxytryptamine receptor 5A (Homo sapiens), P47898. cell-based. activation, % at 9.3 µM. hit rate 0.61% among 340,000. AID 504692, 2011; in the data active = activation mostly above about 9.5%, no sharp cut-off; inactive = mostly below about 7.6%;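 also: 0% = cells with vehicle only and 100% = reference agonist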
MOR-DOR ag – agonists of OPRM1-OPRD1 heterodimerization, primary screen, cell-based, luminescence; Mu-type opioid receptor (Homo sapiens) + Delta-type opioid receptor (Homo sapiens), …; cells; activation, % at 9.3 µM; hit rate 0.3% among 340,000; AID 504326, 2011; in the data active = activation above about 18%;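 also: 0% = vehicle-treated cells and 100% = reference agonist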
* = called active by the depositor; i = inactive; . = no result shown.

SMILES | MC4R antagonist | HTR5A inv ag | MC4R barr agon | MOR-DOR inv ag | HTR5A ag ctr | MOR-DOR ag
Cc1ccc(OCC(=O)NC(=S)Nc2ccccn2)c(Br)c1 | -8.7 | 9.8 | 8.6* | 3.6 | 1.2 | -0.7
Cc1ccc(-n2c(SCC(=O)O)nc3c(sc(=S)n3-c3ccc(C)c(C)c3)c2=O)cc1 | 24.3 | -17.1 | 1.3 | -3.4 | 4.8 | 0.8
Cc1cc(C(=O)Nc2sc3c(c2C#N)CCC(C)C3)cs1 (stereo not drawn) | 1.2 | 4.6 | 8.3* | -10.6 | -1.5 | 1.9
CC(=O)Nc1sc2c(c1C#N)CCC(C)C2 (stereo not drawn) | 0.6 | -3.7 | -0.2 | 10.9 | 4.9 | -2.1
CCOC(=O)C(Cc1ccnnc1)=NO | 9.3 | 4.1 | -1.4 | 16.7 | -1.1 | -3.8
Cc1ccc(NC(=S)Nc2cc(-c3ccccc3)[nH]n2)cc1Cl | 11.4 | -23.1 | 8.9* | -41.0 | 8.2 | 8.1
Cc1ccc(CNCc2cc3c(C(C)(C)C)nn(-c4ccccc4)c3[nH]c2=O)cc1 | 12.7 | 4.7 | 8.9* | -54.9 | -2.0 | 9.2
COc1ccccc1NC(=O)NC(=O)c1ccccc1 | 0.4 | -3.5 | 8.8* | -26.9 | 2.2 | 4.9
CCOC(=O)C1(CCOc2ccccc2)CCN(Cc2cc(OC)c(O)c(OC)c2)CC1 | 18.1 | 5.8 | 1.9 | -3.5 | -1.6 | 0.7
Cc1nn(-c2ccccc2)c(C)c1NC(=O)COc1ccc2ccccc2c1 | 2.8 | -13.5 | -0.2 | -8.1 | 10.3* | 1.5
CNC(=S)NNc1nncc2ccccc12 | 12.7 | -30.1 | -1.1 | 11.0 | 12.0* | -2.3
COc1ccc(CN2C(=O)C(CC(=O)NC3CCCCC3)CC(C(=O)N(C)C)=C2C)cc1 (stereo not drawn) | 12.0 | . | 6.5 | . | . | .
CC1CCCC/C1=N\NS(=O)(=O)c1ccc(Br)cc1 (stereo not drawn) | 3.6 | -87.0 | 0.1 | -16.7 | 11.5* | 2.8
CC(=O)c1sc2nc(SCC(=O)NCCc3ccccc3)[nH]c(=O)c2c1C | 0.8 | -27.1 | 2.0 | 23.4 | 12.8* | -7.1
CN(C)S(=O)(=O)c1cccc(NC(=O)CSc2nc3c(cc2C#N)C(=O)CC(C)(C)C3)c1 | 10.7 | -49.2 | 4.5 | -36.6 | 13.5* | 7.1
COc1ccc(NC(=O)CSc2nnc(NC(=O)C3CCC3)s2)c(OC)c1 | 3.5 | 17.1 | -0.1 | 5.6 | -6.4 | -0.7
Cc1ccc(NC(CC(=O)c2ccccc2)c2ccc(F)cc2)cc1 (stereo not drawn) | 4.8 | 1.7 | 0.6 | -26.0 | -0.8 | 4.8
COc1ccccc1NS(=O)(=O)c1cc(NC(=O)c2ccncc2)ccc1N1CCCC1 | -1.7 | -4.1 | -0.3 | 1.0 | 1.5 | -0.2
Cn1nc(C(=O)Nc2ccccc2Cl)cc1C(=O)Nc1ccccc1Cl | 4.2 | -11.7 | 9.3* | -2.4 | -1.3 | 0.5
Cc1cccc(NC(=O)Nc2cccc(C#N)c2)n1 | -16.7 | -12.2 | 8.2* | -12.2 | 4.4 | 2.2
CC(C)CC(C(=O)N1CCOCC1)N1Cc2ccccc2C1=O (stereo not drawn) | 4.4 | -35.8 | -1.4 | 6.3 | 12.5* | -1.2
CCOC(=O)c1cnn(-c2ccccc2)c1NC(=O)CN1CCOCC1 | 3.6 | -15.4 | 2.2 | -4.8 | 13.5* | 1.0
N=c1n(Cc2ccccc2)c2ccccc2n1CC(O)COc1ccc(Cl)cc1Cl (stereo not drawn) | 1.9 | -80.0 | 6.1 | -173.0 | 30.6* | 30.6*
O=C(NCc1ccccn1)C(=O)Nc1ccccc1 | 9.5 | 11.3 | 1.0 | 6.2 | -4.0 | -1.1
O=C(NCc1ccc(Cl)cc1)c1ccc(S(=O)(=O)N2CCCCC2)cc1 | -1.9 | 3.8 | 9.4* | -3.2 | -3.5 | 0.8
SMILES | MC4R antagonist | HTR5A inv ag | MC4R barr agon | MOR-DOR inv ag | HTR5A ag ctr | MOR-DOR ag
COc1ccc(C(=O)N2N=C(c3cccs3)CC2c2ccccc2O)cc1 (stereo not drawn) | 5.4 | -16.6 | 11.7* | -56.7 | 6.4 | 11.0
COc1ccc(C(C(=O)NC2CCCCC2)N(C(=O)CCl)c2cccc(Cl)c2)cc1 (stereo not drawn) | 0.9 | -107.4 | 25.1* | i | 86.4* | 94.0*
COCCN(C(=O)C1CCCO1)c1c(N)n(CC(C)C)c(=O)[nH]c1=O (stereo not drawn) | -3.2 | -13.6 | -0.2 | 13.9 | 4.9 | -3.4
CCCCCCOc1ccc(C(CC(=O)O)C(N)=O)cc1 (stereo not drawn) | 0.9 | -1.9 | -0.4 | 16.0 | -0.7 | -2.8
CCOC(=O)c1c(NC(=O)CN2CCCCC2)sc(CN(C)C)c1-c1ccccc1 | 4.5 | -20.9 | 2.4 | 8.2 | 8.1* | -1.4
CC1CN(S(=O)(=O)c2ccc(CN3C(=O)c4cccnc4C3=O)cc2)c2ccccc2O1 (stereo not drawn) | 11.4 | 12.5 | 1.0 | -6.1 | 4.9 | 1.1
CC(C)Cn1c(N)c(C(=O)NCC2CCCO2)c2nc3ccccc3nc21 (stereo not drawn) | -4.8 | 10.9 | 1.3 | 44.2* | -4.4 | -10.5
CCCn1c(=O)[nH]c(=O)c2c1nc(-c1ccc(OC(F)(F)C(F)C(F)(F)F)cc1)n2CCOC (stereo not drawn) | 9.7 | -12.7 | 10.0* | -39.2 | -2.1 | 6.6
O=C(NCc1ccccc1Cl)c1ccc(S(=O)(=O)N2CCCC2)cc1 | 2.0 | 4.0 | -0.4 | 19.7 | 11.3* | -5.0
Cc1ccc(S(=O)(=O)N2CCN(C(=O)c3ccc(-n4cncn4)c([N+](=O)[O-])c3)CC2)c(C)c1 | 2.2 | . | 0.1 | . | . | .
CSc1ccc(S(=O)(=O)N(C)Cc2ccccc2)cc1 | 3.0 | 12.6 | 1.2 | 12.8 | 0.6 | -2.6
O=C(Nc1cccnc1)C1CCCN(S(=O)(=O)c2cccc3nsnc23)C1 (stereo not drawn) | -0.9 | -47.5 | -1.8 | 4.9 | -2.0 | -0.8
CN(C)c1ccc(C#Cc2ccc3cc(CCO)oc(=O)c3c2)cc1 | 43.0* | 7.6 | -0.5 | -3.0 | -2.8 | 0.5
